Experimental data taken from ChEMBL document CHEMBL1158497, “Arylpyrrolizines as inhibitors of microsomal prostaglandin E2 synthase-1 (mPGES-1) or as dual inhibitors of mPGES-1 and 5-lipoxygenase (5-LOX)” (J Med Chem, 2009).
Calls of active or inactive are those of the source. The rule behind the calls is not given here.

What was measured:
[1] = target: T1, Prostaglandin E synthase (Homo sapiens) (UniProt O14684); test: Inhibition of mPGES1 in IL1-beta treated human A549 cell microsomal membrane assessed as residual enzyme activity at 10 uM after 1 min by measuring PGE2 level using RP-HPLC method relative to control; type: microsomes; conditions: Microsome
T1 sequence (whole entry): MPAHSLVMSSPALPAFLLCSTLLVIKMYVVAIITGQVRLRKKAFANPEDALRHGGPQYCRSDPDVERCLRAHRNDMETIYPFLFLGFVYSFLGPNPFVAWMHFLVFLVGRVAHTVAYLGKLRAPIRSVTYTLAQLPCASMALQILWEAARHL
Outline: (§1)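 Cell-free assay using microsomes from A549 cells as the PGE2 synthase source. Compounds were tested at four concentrations (10 μM, 1 μM, 100 nM, 10 nM; 1 nM where needed) in 0.1% DMSO vehicle. Read-out was PGE2 level as a percentage of vehicle control, n=3-5, with ANOVA and Tukey HSD versus vehicle.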

[2] = Inhibition of 5-lipoxygenase in bovine polymorphonuclear leucocytes assessed as formation of LTB4 by HPLC method; type: cell-based; conditions: Bos taurus
[3] = target: T2, Prostaglandin E synthase (Homo sapiens, UniProt O14684); test: Inhibition of mPGES1 in IL1-beta treated human A549 cell microsomal membrane assessed as residual enzyme activity after 1 min by measuring PGE2 level using RP-HPLC method; type: microsomes, Microsome; outline: as §1
T2 sequence (O14684 whole entry): T1 sequence (whole entry)

[4] = target: T3, Prostaglandin G/H synthase 1 (Ovis aries) (UniProt P05979); test: Inhibition of ovine COX1 assessed as residual enzyme activity at 30 uM preincubated for 5 mins by measuring 12-HHT level using HPLC method relative to control
T3 sequence (whole entry): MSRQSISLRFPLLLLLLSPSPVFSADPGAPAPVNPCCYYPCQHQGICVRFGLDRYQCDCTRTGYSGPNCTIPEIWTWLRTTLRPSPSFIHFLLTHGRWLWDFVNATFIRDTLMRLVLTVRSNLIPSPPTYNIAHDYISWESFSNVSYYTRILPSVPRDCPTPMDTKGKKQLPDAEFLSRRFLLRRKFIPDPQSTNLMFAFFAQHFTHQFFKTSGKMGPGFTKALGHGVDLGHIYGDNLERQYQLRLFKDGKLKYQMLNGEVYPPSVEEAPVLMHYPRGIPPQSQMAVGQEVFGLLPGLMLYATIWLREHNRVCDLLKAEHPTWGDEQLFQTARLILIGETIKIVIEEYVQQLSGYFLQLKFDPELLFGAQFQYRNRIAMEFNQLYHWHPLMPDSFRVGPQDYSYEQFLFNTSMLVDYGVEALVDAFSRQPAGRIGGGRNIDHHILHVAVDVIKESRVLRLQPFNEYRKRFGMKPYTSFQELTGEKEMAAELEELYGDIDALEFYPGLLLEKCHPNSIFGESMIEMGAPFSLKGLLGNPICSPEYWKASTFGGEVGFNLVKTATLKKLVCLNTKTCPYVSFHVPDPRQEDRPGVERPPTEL
Outline: (§2)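 Isolated COX-1 and COX-2 enzymes were each exposed to inhibitor at 30 μM in 0.1% DMSO vehicle. Activity was read as 12-HHT concentration as a percentage of vehicle control, n=3-5, with ANOVA and Tukey HSD versus vehicle.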

[5] = target: T4, Prostaglandin G/H synthase 2 (Homo sapiens) (UniProt P35354); test: Inhibition of human recombinant COX2 assessed as residual activity at 30 uM preincubated for 5 mins by measuring 12-HHT level using HPLC method relative to control; outline: as §2
T4 sequence (whole entry): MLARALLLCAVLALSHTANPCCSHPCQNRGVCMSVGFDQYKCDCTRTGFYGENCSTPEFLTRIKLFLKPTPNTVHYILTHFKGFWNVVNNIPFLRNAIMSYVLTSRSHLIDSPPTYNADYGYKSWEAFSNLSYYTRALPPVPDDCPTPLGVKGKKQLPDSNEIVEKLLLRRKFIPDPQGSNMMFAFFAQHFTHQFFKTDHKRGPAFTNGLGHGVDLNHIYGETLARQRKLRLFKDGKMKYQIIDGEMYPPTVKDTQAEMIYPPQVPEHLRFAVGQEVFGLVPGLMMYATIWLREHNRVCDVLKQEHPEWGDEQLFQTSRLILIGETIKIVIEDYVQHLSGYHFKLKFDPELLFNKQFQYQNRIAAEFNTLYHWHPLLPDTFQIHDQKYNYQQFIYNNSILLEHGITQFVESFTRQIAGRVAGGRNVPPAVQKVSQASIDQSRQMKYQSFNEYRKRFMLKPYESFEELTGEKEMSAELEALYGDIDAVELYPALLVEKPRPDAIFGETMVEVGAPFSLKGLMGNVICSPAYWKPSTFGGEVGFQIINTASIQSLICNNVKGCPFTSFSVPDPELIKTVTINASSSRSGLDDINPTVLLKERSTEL

[6] = target: T2, Prostaglandin E synthase; test: Inhibition of mPGES1 in IL1-beta treated human A549 cell microsomal membrane assessed as blockade of PGH2 to PGE2 conversion after 1 min; type: microsomes, Microsome; outline: as §1
[7] = Inhibition of rat mPGES1

SMILES	Activity [1] [%]	IC50 [2] [µM]	IC50 [3] [µM]	Activity [4]	Activity [5]	IC50 [6] [µM]	IC50 [7] [µM]
CC1(C)Cc2c(-c3ccccc3)c(-c3ccc(Cl)cc3)c(CC(=O)NS(C)(=O)=O)n2C1	63.1	0.23	–	–	–	–	–
CC1(C)Cc2c(-c3ccccc3)c(-c3ccc(C(F)(F)F)cc3)c(CC(=O)O)n2C1	56.1	0.31	–	–	–	–	–
CC1(C)Cc2c(-c3ccccc3)c(-c3ccc([N+](=O)[O-])cc3)c(CC(=O)O)n2C1	58.8	1.5	–	–	–	–	–
CC1(C)Cc2c(-c3ccccc3)c(-c3ccc(Cl)cc3)c(Cc3nnn[nH]3)n2C1	27.9	0.5	3.9	37.4%	46.5%	–	–
O=C(O)CCc1c(-c2ccc(Cl)cc2)c(-c2ccccc2)c2n1CCC2	20.8	1.9	1.8	–	–	–	–
Cc1ccc(S(=O)(=O)NC(=O)Cc2c(-c3ccc(Cl)cc3)c(-c3ccccc3)c3n2CC(C)(C)C3)cc1	32.2	0.26	4.8	8.6%	13.6%	–	–
CC1(C)Cc2c(-c3ccccc3)c(-c3ccc(Cl)cc3)c(CCC(=O)O)n2C1	47.4	–	7.2	82.9%	inactive	–	–
CCC1(CC)Cc2c(-c3ccccc3)c(-c3ccc(Cl)cc3)c(CC(=O)NS(C)(=O)=O)n2C1	38.5	–	5.9	–	–	–	–
CC1(C)Cc2c(-c3ccccc3)c(-c3ccc4ccoc4c3)c(CC(=O)O)n2C1	42.1	–	6.2	94%	75.8%	–	–
CC1(C)Cc2c(-c3ccccc3)c(-c3ccc(Cl)cc3)c(CC(=O)O)n2C1 [LICOFELONE]	44.9	0.18	6.7	12.4%	53.7%	6	–
CC1(C)Cc2c(-c3ccccc3)c(-c3ccc(Cl)cc3)c(CC(=O)NS(=O)(=O)c3ccccc3)n2C1	28.7	0.25	4.5	25.8%	43.4%	–	–
CC(C)c1ccc2c(c1)c(SC(C)(C)C)c(CC(C)(C)C(=O)O)n2Cc1ccc(Cl)cc1	22.5	–	–	19.5%	56.7%	–	3.2
CC1(C)Cc2c(-c3ccccc3)c(-c3ccc(C(C)(C)C)cc3)c(CC(=O)O)n2C1	53.8	0.18	–	inactive	inactive	–	–
O=C(O)Cc1c(-c2ccc(Cl)cc2)c(-c2ccccc2)c2n1CCC2	65.3	1.6	–	–	–	–	–
Cc1ccc(S(=O)(=O)NC(=O)CCc2c(-c3ccc(Cl)cc3)c(-c3ccccc3)c3n2CC(C)(C)C3)cc1	23.2	–	2.1	29.2%	inactive	–	–
